Laboratory results as given in publication PMC7049346 (Haematologica, 2019).

Legend:
rodents = assay: Fertility and fetal development in rodents; type: in vivo
PDE4D1 = PDE4D1 (Homo sapiens, UniProt Q08499); assay: PDE enzyme inhibition, radiometric assay; type: biochemical
Outline: (§1)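 Recombinant human PDE enzymes (33 in the panel) were incubated in vitro with increasing concentrations of the test compound. Enzyme activity was measured radiometrically and IC50 values derived.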

UT-7 cells = assay: HbF induction in UT-7 cells; type: cell-based, human; conditions: GM-CSF dependent erythroid line UT-7; data not shown
HbSS-Townes mice = assay: Townes SCD model, 30 days daily oral dosing; type: in vivo; conditions: 30 days
K562 cells = assay: HbF induction in K562 cells; type: cell-based, human; conditions: 72 h
PDE3A = PDE3A (Homo sapiens, UniProt Q14432); assay: PDE enzyme inhibition, radiometric assay; type: biochemical
Outline: as §1

dogs = assay: Long-term toxicology study in dogs; type: in vivo
PDE8B = PDE8B (Homo sapiens, UniProt O95263); assay: PDE enzyme inhibition, radiometric assay; type: biochemical
Outline: as §1

PDE4D1, sequence (Q08499 1-584 isoform Q08499-4): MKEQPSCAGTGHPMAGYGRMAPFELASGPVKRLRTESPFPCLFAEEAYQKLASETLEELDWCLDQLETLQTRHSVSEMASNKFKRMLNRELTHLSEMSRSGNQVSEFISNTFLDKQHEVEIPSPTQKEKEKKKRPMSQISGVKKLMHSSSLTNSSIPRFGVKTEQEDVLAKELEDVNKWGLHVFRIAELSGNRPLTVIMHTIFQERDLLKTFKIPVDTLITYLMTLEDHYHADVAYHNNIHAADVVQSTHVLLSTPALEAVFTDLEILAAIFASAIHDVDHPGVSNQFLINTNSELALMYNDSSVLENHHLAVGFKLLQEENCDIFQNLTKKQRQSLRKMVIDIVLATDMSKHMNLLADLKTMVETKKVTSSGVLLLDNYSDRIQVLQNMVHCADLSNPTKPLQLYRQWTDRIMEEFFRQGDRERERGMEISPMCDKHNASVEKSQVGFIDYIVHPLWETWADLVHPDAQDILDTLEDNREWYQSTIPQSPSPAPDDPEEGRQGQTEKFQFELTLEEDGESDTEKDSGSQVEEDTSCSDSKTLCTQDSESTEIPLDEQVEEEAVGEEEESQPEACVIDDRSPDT
PDE8B, sequence (O95263 whole entry): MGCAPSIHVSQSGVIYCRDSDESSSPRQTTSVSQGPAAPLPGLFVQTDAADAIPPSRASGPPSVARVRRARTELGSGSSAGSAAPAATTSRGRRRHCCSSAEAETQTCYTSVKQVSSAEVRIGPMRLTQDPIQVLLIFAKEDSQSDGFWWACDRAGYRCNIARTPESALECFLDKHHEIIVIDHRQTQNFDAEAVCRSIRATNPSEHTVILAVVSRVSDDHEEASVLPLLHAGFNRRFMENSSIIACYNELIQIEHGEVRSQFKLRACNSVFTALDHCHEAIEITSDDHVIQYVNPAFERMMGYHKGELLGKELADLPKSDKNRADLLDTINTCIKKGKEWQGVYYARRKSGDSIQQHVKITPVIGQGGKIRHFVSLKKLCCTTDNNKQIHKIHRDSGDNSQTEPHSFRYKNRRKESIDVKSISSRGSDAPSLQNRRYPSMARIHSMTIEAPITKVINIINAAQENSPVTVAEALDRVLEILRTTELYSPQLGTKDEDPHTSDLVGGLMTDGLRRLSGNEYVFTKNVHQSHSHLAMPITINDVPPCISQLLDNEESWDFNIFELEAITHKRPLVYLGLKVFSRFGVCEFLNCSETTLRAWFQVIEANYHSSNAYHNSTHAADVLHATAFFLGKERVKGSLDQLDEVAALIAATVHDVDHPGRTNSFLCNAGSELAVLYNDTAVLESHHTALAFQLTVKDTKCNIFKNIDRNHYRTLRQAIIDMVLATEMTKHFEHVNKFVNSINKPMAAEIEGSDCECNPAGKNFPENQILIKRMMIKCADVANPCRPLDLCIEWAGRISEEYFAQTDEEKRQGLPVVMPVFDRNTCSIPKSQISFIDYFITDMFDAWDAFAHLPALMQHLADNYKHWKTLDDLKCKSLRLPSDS
PDE3A, sequence (Q14432 whole entry): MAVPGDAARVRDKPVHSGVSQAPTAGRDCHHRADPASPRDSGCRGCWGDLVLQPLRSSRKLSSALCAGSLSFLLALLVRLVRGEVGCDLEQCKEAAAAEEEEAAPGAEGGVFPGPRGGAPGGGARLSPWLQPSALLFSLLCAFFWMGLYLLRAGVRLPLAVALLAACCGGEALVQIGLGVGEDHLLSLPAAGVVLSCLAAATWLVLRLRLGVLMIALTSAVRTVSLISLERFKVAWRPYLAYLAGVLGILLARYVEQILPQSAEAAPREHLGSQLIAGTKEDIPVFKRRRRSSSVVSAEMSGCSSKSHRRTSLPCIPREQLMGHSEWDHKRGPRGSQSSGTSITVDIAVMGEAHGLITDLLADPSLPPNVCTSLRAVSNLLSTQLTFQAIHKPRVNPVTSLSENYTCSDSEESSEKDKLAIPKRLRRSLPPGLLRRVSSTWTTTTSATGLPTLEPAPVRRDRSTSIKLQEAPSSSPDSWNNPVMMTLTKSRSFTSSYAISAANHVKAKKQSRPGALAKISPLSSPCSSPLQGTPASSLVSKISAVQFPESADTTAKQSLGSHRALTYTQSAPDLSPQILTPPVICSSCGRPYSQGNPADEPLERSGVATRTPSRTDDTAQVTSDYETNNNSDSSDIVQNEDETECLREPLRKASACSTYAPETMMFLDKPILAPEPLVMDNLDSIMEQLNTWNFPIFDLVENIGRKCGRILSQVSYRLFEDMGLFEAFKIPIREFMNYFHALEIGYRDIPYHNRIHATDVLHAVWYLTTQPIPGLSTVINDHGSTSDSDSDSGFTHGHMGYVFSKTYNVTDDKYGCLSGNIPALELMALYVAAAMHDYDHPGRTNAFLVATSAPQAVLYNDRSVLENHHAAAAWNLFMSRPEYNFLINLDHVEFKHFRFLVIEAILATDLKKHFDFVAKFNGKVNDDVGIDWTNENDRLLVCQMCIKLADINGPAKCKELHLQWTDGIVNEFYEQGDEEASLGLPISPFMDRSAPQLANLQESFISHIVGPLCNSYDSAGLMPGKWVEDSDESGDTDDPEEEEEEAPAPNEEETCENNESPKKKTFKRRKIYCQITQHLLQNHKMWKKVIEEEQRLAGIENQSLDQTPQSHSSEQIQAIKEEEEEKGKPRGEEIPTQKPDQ

## C[C@@H]1CN(Cc2ncccn2)C[C@H]1c1cn2c(C3CCOCC3)ncc2c(=O)[nH]1 [IMR-687]
rodents
  impact on fertility or fetal development: did not impact fertility or fetal development
PDE4D1
  IC50: > 100 µM
UT-7 cells
  HbF induction: Induction of HbF by IMR-687 was observed
HbSS-Townes mice; 30 mg/kg
  WBC lower than vehicle: 36%
  increase in Hb: 1.5 g/dL
  increase in hematocrit: 10%
  increase in mature RBC: 27%
  increase in plasma nitrite levels: ~2.5 fold
  reduction in reticulocyte counts: 36%
  reduction of MPO levels: 2.3 fold
  reduction of plasma bilirubin and LDH vs vehicle treated SS mice: over 2 fold
  reduction of plasma free Hb levels: over 55%
HbSS-Townes mice; 30 mg/kg, HbSS-Townes vehicle 3.1 mU/L, P<0.0001
  lung MPO levels: 1.3 mU/L
HbSS-Townes mice; 30 mg/kg, P<0.0001
  reduction of lung arginase vs vehicle: 25%
HbSS-Townes mice; 30 mg/kg, P<0.01
  plasma bilirubin: 4.7 mg/dL
HbSS-Townes mice; 30 mg/kg, P<0.05
  LDH activity: 102 AU
HbSS-Townes mice; 30 mg/kg, untreated SS mice 0.56 mg/mL, P<0.05
  plasma nitrite levels: 1.39 mg/mL
HbSS-Townes mice; 30 mg/kg, vehicle 38.2×10^9/L, P<0.05
  WBC count: 2.41e+10 L⁻¹
HbSS-Townes mice; 30 mg/kg/day
  decrease in sickled RBC vs vehicle: 2 fold
  increase in the percent of HbF+ F-cells vs vehicle: greater than 3 fold
HbSS-Townes mice; 30 mg/kg/day, vehicle 8.4%
  percent of HbF+ F-cells: 27.3%
HbSS-Townes mice; 30 mg/kg/day, vehicle 56.3%
  percent sickled RBC: 24.4%
K562 cells
  HbF induction (ELISA): dose-dependently induced more HbF than either BAY73-6691 or BAY 41-2271
K562 cells; 10 μM IMR-687
  HbF induction relative to a dose of HU that demonstrated cytotoxicity: 4.6 times
PDE3A
  IC50: > 100 µM
dogs; data not shown
  myelotoxicity, histological examination of bone marrow smears: did not demonstrate any myelotoxicity
dogs; up to 9 months, oral daily 10, 25, or 50 mg/kg
  peripheral WBC counts: did not result in any reduction in peripheral WBC counts
Genotoxicity
  genotoxicity: not genotoxic
PDE8B
  IC50: > 100 µM
